# Bioassay records: PubChem, The Scripps Research Institute Molecular Screening Center
# A selection: hits, their analogues and other compounds. The true share with any hit is near 4.5%.
# TAAR1 ag – human TAAR1 agonists, primary screen, Fluo-8 calcium fluorescence, CHO RD-HGA16 cells. Trace amine-associated receptor 1 (Homo sapiens), Q96RJ0. vehicle wells 0%, saturating PEA agonist 100%. activation, % at 3 µM. hit rate 0.99% among 360,000. AID 624467, 2012;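 active = activation above the mean activation of all test compounds in the run plus 3 SD, cut at about 38% in these data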
# Target sequence (Q96RJ0 whole entry, looked up): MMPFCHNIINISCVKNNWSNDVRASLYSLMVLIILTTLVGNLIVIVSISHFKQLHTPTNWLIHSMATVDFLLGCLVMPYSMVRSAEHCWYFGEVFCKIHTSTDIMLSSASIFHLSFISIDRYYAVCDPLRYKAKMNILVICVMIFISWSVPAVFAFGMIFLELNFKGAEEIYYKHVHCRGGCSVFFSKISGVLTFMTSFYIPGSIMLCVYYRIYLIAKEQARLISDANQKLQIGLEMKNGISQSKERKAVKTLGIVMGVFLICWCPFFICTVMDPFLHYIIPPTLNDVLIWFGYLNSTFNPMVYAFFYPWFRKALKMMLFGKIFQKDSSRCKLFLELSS
#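 System: CHO RD-HGA16 cells carrying human TAAR1 plus Gα16; Incubation: 17-24 h seeding, 75 min 37 °C dye, 30 min RT; Measured by: Fluo-8 fluorescence, 5 s baseline then 140 s kinetic read; Control set: DMSO and PEA EC100; Replication: single well for each compound.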
# CHO parental Ca – ATP-evoked calcium signal inhibitors, parental CHO, primary screen, counter-screen for OX1R antagonist project, cell-based, fluorescence, Fluo-8 calcium dye. parental CHO-K1, ATP-induced calcium, Fluo-8 fluorescence. inhibition, % at 5.6 µM. hit rate 0.63% among 330,000. AID 463079, 2010;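 active = inhibition above that plate's mean sample inhibition plus 3 SD, cut at about 26% in these data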;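 note: 0% = ATP-challenged DMSO wells and 100% = DMSO wells without ATP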
#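 Assay system: parental CHO cells; Read-out basis: percent inhibition of ATP-evoked calcium rise, normalized to controls; Benchmarks: ATP and no-ATP DMSO wells; Compound dosing: single nominal dose of 5.6 µM per compound; Signal: Fluo-8 calcium dye fluorescence; Also added: ATP as calcium-mobilizing challenge; Repeats: singlicate.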
# OX1R antag-1 – antagonists of human orexin 1 receptor (OX1R). Orexin/Hypocretin receptor type 1 (Homo sapiens), O43613. OX1R-expressing cells, FRET antagonist read-out. inhibition, % at 6.6 µM. hit rate 1.8% among 330,000. AID 485270, 2010; in the data active = inhibition mostly above about 38%, no sharp cut-off; inactive = mostly below about 40%;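 note: 0% = agonist challenge alone and 100% = reference antagonist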
# OX1R antag-2 – OX1R (HCRTR1) antagonists, primary screen, fluorescence, CHO/OX1R cells, Fluo-8 calcium, orexin A; Orexin/Hypocretin receptor type 1 (Homo sapiens), O43613; Fluo-8 calcium fluorescence; inhibition, % at 5 µM; hit rate 0.43% among 330,000; AID 434989, 2010;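 active = inhibition above its plate's threshold, mean inhibition of all tested compounds on the plate plus 3 SD, cut at about 37% in these data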;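 note: 0% = orexin A challenge wells and 100% = SB-334867-A antagonist wells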
# GPR7 antag – GPR7 receptor antagonists, primary screen, cell-based, fluorescence, single concentration; AID 1861, 2009; Neuropeptides B/W receptor type 1 (Homo sapiens), P48145; hit rate 1.1% among 290,000; GPR7-expressing cells, fluorescence antagonist assay; inhibition, % at 4.4 µM; in the data active = inhibition above about 16%, passing the limit was not always enough;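 note: cells stimulated with the agonist NPW; 0% = agonist with vehicle and 100% = vehicle without agonist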
# Target sequence (P48145 whole entry, looked up): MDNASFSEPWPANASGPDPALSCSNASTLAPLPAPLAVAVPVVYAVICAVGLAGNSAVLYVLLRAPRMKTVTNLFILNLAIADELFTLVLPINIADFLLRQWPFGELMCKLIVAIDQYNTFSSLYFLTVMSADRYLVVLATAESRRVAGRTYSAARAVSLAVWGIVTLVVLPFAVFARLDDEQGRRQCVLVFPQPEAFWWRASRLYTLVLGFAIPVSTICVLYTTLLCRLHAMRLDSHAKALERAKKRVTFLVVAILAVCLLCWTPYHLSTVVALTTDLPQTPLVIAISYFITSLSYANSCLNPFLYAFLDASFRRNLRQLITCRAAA
# TAAR1 antagonist – human TAAR1 antagonists, primary screen, Fluo-8 calcium fluorescence, CHO RD-HGA16 cells. Trace amine-associated receptor 1 (Homo sapiens), Q96RJ0. antagonist. inhibition, % at 3 µM. hit rate 1.5% among 360,000. AID 624466, 2012;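 active = inhibition above a per-plate cutoff, the mean inhibition of test compounds on that plate plus 3 SD, cut at about 49% in these data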;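 note: 0% = DMSO plus EC80 beta-PEA response and 100% = DMSO alone without agonist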
#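 Assay system: RD-HGA16 CHO cells with stable hTAAR1 and Gα16 / Reagent: EC80 β-phenethylamine stimulus / Doses: 3 µM, single point / Timing: dye loading 75 min at 37 °C, then 30 min room temperature / Measured by: Fluo-8 intracellular calcium dye fluorescence, real-time kinetic reads / Controls: vehicle wells and EC80 agonist wells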
# Numbers without * were called inactive; nt = no result shown.
SMILES,TAAR1 ag,CHO parental Ca,OX1R antag-1,OX1R antag-2,GPR7 antag,TAAR1 antagonist
CS(=O)(=O)c1ccc(NCCc2ccccn2)c([N+](=O)[O-])c1,-2,-6,52*,-17,0,9
CC(C)CC1C(=O)N(Cc2cn(CCC3OCCO3)nn2)CCS(=O)(=O)N1Cc1ccc(-c2cccc(N(C)C)c2)cc1 (stereo not drawn),19,nt,nt,nt,nt,52*
CNCCCOc1ccc(C(C)(C)c2ccccc2)cc1,nt,nt,nt,nt,8,nt
CCOc1ccc(C(=O)N/N=C/c2cccc3cccnc23)cc1,9,-32,74*,-16,-9,5
CN(Cc1ccc(OC(F)F)cc1)C(=O)c1cccc(S(=O)(=O)N2CCN(Cc3ccccc3)CC2)c1,5,nt,nt,nt,nt,49*
COc1cc(NC(=O)c2ccc(S(=O)(=O)N(C)c3ccccc3)cc2)cc(OC)c1,0,19,-3,18,nt,51*
CN(C)c1ccc(NC(=O)CSc2nnc(-c3cccs3)n2Cc2ccco2)cc1,2,-18,47*,35,4,7
CC(=O)c1ccc(NC(=O)CO/N=C(\C)c2cccs2)cc1,0,-3,10,-17,20*,1
CC1=C[C@@H]2[C@H]3C(=O)N(Cc4ccccc4)C(=O)[C@H]3[C@@H]1[C@@H]1O[C@@]3(C(=O)N(C)c4ccccc43)C3=C(CCCC3=O)N21,8,nt,nt,nt,nt,-3
Nc1nc(-c2ccccc2)c(N=Nc2cccnc2)s1,3,12,42,-19,-15,-8
COC(=O)c1ccc(/C=C/C(=O)OCC(=O)Nc2sccc2C(N)=O)cc1,nt,22,56*,33,nt,nt
O=C(NNC(=O)c1cc(-c2cccnc2)nc2ccccc12)Nc1ccc(Cl)cc1,13,59*,32,27,-9,82*
Cc1cccc(C)c1NC(=O)CN(c1ccccn1)S(=O)(=O)c1ccccc1,1,25*,16,-15,-9,6
Cc1cccc(NC(=O)CSc2nc(=O)n(CCCN3CCOCC3)c3c2CCCC3)c1C,13,nt,nt,nt,nt,-42
CC1CCN(CCCNC(=O)C2CC(=O)N(CCc3ccccc3)C2)CC1 (stereo not drawn),8,-7,10,-2,-3,-17
CC1(C)N([O-])C(c2ccccc2)=C[N+](=O)C1(C)C,9,-5,9,9,-10,-24
N#Cc1nc(-c2ccc(OCc3ccccc3)cc2)oc1NCc1cccnc1,0,54*,61,45*,18,6
NS(=O)(=O)c1ccc(N=Nc2c[nH]c(=O)c(O)c2)cc1,6,3,42*,5,-5,-4
Cc1cccc(C(=O)CC(=O)c2cc(Cl)ccc2O)c1,nt,-16,11,-22,-6,nt
COc1ccccc1N(C(=O)CN1C(=O)c2ccccc2S1(=O)=O)C(C(=O)NCC1CCCO1)c1ccc(F)cc1 (stereo not drawn),0,-20,14,-27,-11,-14
CCOc1ccccc1C(=O)Nc1cccc2ccccc12,3,-9,53*,-15,-17,21
COc1cc2c(cc1NC(=O)C(C)Sc1ccc(NC(C)=O)cc1)oc1ccccc12 (stereo not drawn),9,19,49,16,16,50*
O=C1NC(=S)S/C1=C\c1cc(Cl)ccc1Cl,3,nt,nt,nt,nt,0
O=C(CN1C(=O)/C(=C/c2ccccc2F)Sc2ccccc21)NCC1CCCO1 (stereo not drawn),-1,-20,66*,22,-9,5
CCOC(=O)c1ccc(NC(=O)CCc2nc(-c3ccc(C)cc3)no2)cc1,15,33*,14,0,-4,0
SMILES,TAAR1 ag,CHO parental Ca,OX1R antag-1,OX1R antag-2,GPR7 antag,TAAR1 antagonist
COC(=O)c1ccc(C(C(=O)NC2CCCCC2)N(Cc2ccccc2)C(=O)Cc2cccs2)cc1 (stereo not drawn),-1,-22,3,-31,1,-7
C=CCCC1CN(Cc2ccc(OC)cc2)S(=O)(=O)c2c(cccc2N2CCCC2)O1 (stereo not drawn),-1,nt,nt,nt,nt,-72
C#CCOCCOCCOCCNc1nc(N2CCN(C(=O)CCCCCCCCCCNC(=O)[C@H](CCCCN)n3cc(C)nn3)CC2)nc(N2CCN(C(=O)CCCCCCCCCCNC(=O)[C@@H]([C@H](C)CC)n3cc(CCCCCN)nn3)CC2)n1,nt,73*,-4,-8,nt,nt
Cc1ccc(Cn2c(=N)c(C(=O)NC3CCCCC3)cc3c(=O)n4ccccc4nc32)cc1,0,-19,9,-33,14,-24
COc1ccc(OC)c(/C=N/NC(=O)c2cccc3ccccc23)c1,3,-2,13,-16,nt,-5
COc1cccc(CNC(=O)c2ccccc2-c2ccccc2)c1,7,-6,14,-5,-5,-6
O=C(N=C1SC2CS(=O)(=O)CC2N1CCc1ccc(F)cc1)C1CCCCC1 (stereo not drawn),4,-1,22,-19,1,-14
O=C(Nc1ncn[nH]1)c1ccc([N+](=O)[O-])cc1[N+](=O)[O-],0,-12,53*,-10,-1,-6
CCOC(=O)[C@@H]1CSCCS(=O)(=O)N1C(=O)[C@H](CC(C)C)NC(=O)OC(C)(C)C,13,nt,nt,nt,nt,-1
CN1C(=O)NC(c2cccc([N+](=O)[O-])c2)C2=C1CCCC2=O (stereo not drawn),4,-10,1,-14,-4,-18
CCOC(=O)C1=C(C(=O)OCC)C2N(Cc3ccc(C#N)cc3)c3ccccc3[C@@]23C[C@@H](C(=O)OC)N(S(=O)(=O)c2ccccc2)C3=N1 (stereo partly drawn),2,nt,nt,nt,nt,-6
Cc1ccc(C(=O)Sc2cccccc2=O)cc1,12,54*,8,53*,24,45
O=[N+]([O-])c1cc(C(F)(F)F)ccc1Sc1nccn1Cc1ccccc1,6,-11,15,-28,0,7
C#CCNC(=O)C[C@H]1C[C@@]2(C(=O)OC)C(=C[C@H](C(C)(C)C)O[C@@H]2C)N(Cc2ccc3c(c2)OCO3)C1=O,7,nt,nt,nt,nt,-20
O=c1cc(CSc2nnc(Nc3ccccc3)s2)nc2sccn12,9,-5,17,-5,-16,18
COC(=O)[C@H](C)NC(=O)NC1CCCc2ccccc21 (stereo partly drawn),nt,36*,4,61*,-2,nt
COc1cc(/C=C(\C#N)c2nc3ccccc3[nH]2)c([N+](=O)[O-])cc1OCc1ccccc1,9,-7,50,-4,-8,54*
CC1(C)CC(=O)C=C(c2ccccc2F)C1=O,2,nt,nt,nt,nt,-22
CC(NC(=O)C1CCCN1C(=O)OC(C)(C)C)C(=O)OCc1ccccc1 (stereo not drawn),1,nt,nt,nt,nt,-19
